NALP3 yeast inh: NALP3 inhibition in yeast; Yeast reconstituted NLRP3/ASC/caspase-1, beta-gal luminescence, 24 h; inhibition, % at 10 µM; hit rate 0.39% among 330,000; AID 2825;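 active means inhibition of 50% or more; inactive means inhibition below 50%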
Arr AP2 block: inhibitors of human beta-arrestin and AP2 interaction. hit rate 0.31% among 340,000. inhibition, % at 10 µM. FITC-arrestin peptide / GST-AP2 beads, flow cytometry; AP2 beta2 appendage carries R879A mutation;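 active means inhibition above a set limit, near 3 SD of compounds lacking own fluorescence, cut at about 54% in these data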
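Material – GST-tagged AP2 beta2-adaptin appendage (R879A) on 4 µm glutathione beads · Probe or stimulus – fluorescein-tagged arrestin peptide at 50 nM final · Timing – 12 min plus 1 h, RT · Detection – bead flow cytometry, FITC channel · Read-out basis – inhibition as reduced fluorescein signal on beads, percent · Medium – PBS plus Tween 20 (0.05%) and BSA (0.1%)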
NALP1 inh: NALP1 inhibition | S. cerevisiae NALP1/ASC/caspase-1 growth, X-gal OD620, 72 h | inhibition, % at 10 µM | hit rate 0.61% among 280,000 | AID 2071; in the data active means inhibition mostly above about 24%, no sharp cut-off; inactive means mostly below about 32%
PolyA inh: inhibitors of polyadenylation in S. cerevisiae. hit rate 0.02% among 300,000. AID 1875. activity score, % at 12 µM. S. cerevisiae SKY197-pL101 polyadenylation reporter, beta-gal luminescence; efflux-impaired pdr1/pdr3 knockout yeast; score 100 = 6 SD above DMSO;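 active means lowest replicate activity score at least 50, where 100 means six control SD above control mean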;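 further: yeast exposed to compound for 9 h at 30 °C; higher score means more reporter readthrough which indicates perturbed polyadenylation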
DSG3 Ab inh: inhibitors of pemphigus antibody binding to human desmoglein-3 | DSG3-coupled beads, scFv-anti-DSG3-GFP binding, flow cytometry; stronger effect = lower value | P32926 | hit rate 0.48% among 310,000 | AID 588358 | binding (percent of control), % at 10 µM;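 active means binding more than 3 SD below its plate's average and above zero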
ALR H2O2 inh: inhibitors of human sulfhydryl oxidase ALR | P55789 | purified ALR, DTT oxidation, H2O2 HRP-luminol luminescence | inhibition, % (concentration not given with the values) | hit rate 3.8% among 290,000;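 active means mean replicate inhibition above about 79%, with every replicate also reaching it, limit read from the data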
Target sequence (P55789 whole entry, looked up): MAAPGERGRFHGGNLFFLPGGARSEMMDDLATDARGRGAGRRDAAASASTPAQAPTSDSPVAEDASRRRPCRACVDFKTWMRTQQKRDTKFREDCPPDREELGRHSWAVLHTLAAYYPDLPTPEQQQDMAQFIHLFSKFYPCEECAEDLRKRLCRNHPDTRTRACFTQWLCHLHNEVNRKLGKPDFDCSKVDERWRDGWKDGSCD
A number is an active result; n = inactive; u = inconclusive; x = not tested or not shown. Compounds with a hit are over-represented: about 4.6% of the library has one in this group of screens.

SMILES	NALP3 yeast inh	Arr AP2 block	NALP1 inh	PolyA inh	DSG3 Ab inh	ALR H2O2 inh
Cc1cc(N)ccc1NC(=O)CN1CCCC1	n	n	n	n	n	n
CCC(C)NC(=O)c1ccccc1NC(=O)c1ccc(CSc2ccc(C)cc2)cc1 (configuration not stated)	n	n	n	n	n	99
COc1cccc(-n2ccnc2SCC(=O)Nc2cc(C)on2)c1	n	n	n	n	n	83
O=S(=O)(c1ccc2c(c1)CCN2)N1CCCC1	n	n	x	x	n	98
CNC(=O)c1cc2cccc(OC)c2oc1=O	n	n	n	n	n	n
COC(=O)c1ccc(CSc2n[nH]c(=S)s2)o1	n	n	n	n	n	91.8
NS(=O)(=O)c1ccc(NC(=O)CCc2ccccc2)cc1	n	n	n	n	107	n
O=C(NCCN1CCOCC1)c1cccc(NS(=O)(=O)c2ccc(Br)cc2)c1	n	n	x	u	n	x
CCOC(=O)c1c(NC(=O)CSc2nnc(C)c(=O)[nH]2)sc2c1CCCC2	n	n	n	n	x	n
CN(C)S(=O)(=O)c1ccc2nc(NC(=O)c3cccs3)sc2c1	n	n	n	n	n	86
CCC(=O)NC(c1ccco1)c1cc(Cl)c2ccccc2c1O (configuration not stated)	n	n	x	x	n	n
Nc1nc(SCc2ccc(Cl)cc2Cl)ns1	n	n	n	n	x	99
Cc1nc(C)c(-c2csc(Nc3ccc(N)cc3)n2)s1	n	n	n	n	n	n
COc1ccccc1OC(=O)CCN1c2ccccc2Sc2ccccc21	n	n	n	n	n	88
CCOC(=O)C1(CCOc2ccccc2)CCN(CC(O)CO)CC1 (configuration not stated)	n	n	n	u	90	x
CSc1nnc(Cc2cc(=O)[nH]c(=O)[nH]2)n1-c1cc(C)ccc1C	n	n	n	n	x	n
CCN1C(=O)/C(=C2/Sc3ccccc3N2CC)S/C1=N\c1ncn[nH]1	n	n	n	n	x	98
CCc1c(C)nc(N2CCN(c3cccc(OC)c3)CC2)[nH]c1=O	n	n	n	n	n	98
Cc1ccc(-c2nnn(CC(=O)N(CC3CCCO3)C(C(=O)NC(C)(C)C)c3ccc(F)cc3)n2)o1 (configuration not stated)	n	n	n	n	n	99
c1ccc(CSc2ncn(-c3ccccc3)n2)cc1	n	n	n	n	n	n
CCCCCCCN1C(Nc2ccccc2)=NC[C@@H]1C	n	n	x	x	n	n
Cc1ccc(S(=O)(=O)NCC(=O)N2CCN(c3ccc(F)cc3)CC2)cc1	n	n	n	n	x	n
CCCCCC(=O)Nc1ccc(-c2csc(N)n2)cc1	n	n	n	n	n	99
CCCCOC(=O)c1ccc(NC(=O)CSC2=Nc3ccccc3C3CC=NN23)cc1 (configuration not stated)	n	n	n	n	n	100
COc1ccc(-c2nnc(SCC(=O)NC3CCCc4ccccc43)n2N)cc1 (configuration not stated)	n	n	n	n	n	n
SMILES	NALP3 yeast inh	Arr AP2 block	NALP1 inh	PolyA inh	DSG3 Ab inh	ALR H2O2 inh
CC1CCCCC1NC(=O)COC(=O)c1c2c(nc3ccccc13)/C(=C/c1ccco1)CC2 (configuration not stated)	x	n	n	n	77	n
Cc1nc(C)c(-c2ccc(SCC(=O)Nc3ccc(C)c(Cl)c3)nn2)s1	n	n	n	n	n	n
CC(C)(C)c1cc(C(=O)NCCN2CCCC2)cc(C(C)(C)C)c1	n	n	108	n	n	n
CCOc1ccc(N(CC(=O)NCC2CCCO2)S(=O)(=O)c2ccc(SC)cc2)cc1 (configuration not stated)	n	n	34	n	n	n
Oc1ccc(-c2nc3cnccn3c2Nc2ccc3c(c2)OCCO3)cc1	n	n	n	n	n	99
COc1cc(C2Nc3cc(C)c(C)cc3NC3=C2C(=O)CC(C)(C)C3)ccc1OC(C)=O (configuration not stated)	n	n	n	n	n	80
CN(Cc1ccc2nsnc2c1)C(=O)C1CCC(=O)N(CCc2ccccc2)C1 (configuration not stated)	x	x	x	x	n	x
